Data set [1] has as its system Enterococcus faecium. Kind of data set: Antibacterial activity against vancomycin-resistant Enterococcus faecium ATCC 700221 by microdilution method. It counts as functional. A digest of the protocol: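 Standard broth microdilution in cation-adjusted Mueller-Hinton broth, run in four replicates at baseline. Before testing, the strain was held at −80°C in tryptone soy broth with 20% glycerol and subcultured on horse blood agar for 24 h at 35°C.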
For orientation: Broth dilution looks for growth in wells or tubes with falling amounts of substance.

Data set [2] in a line: Half life for simulated intermittent-dosage regimen at 120 mg every 12 hrs using in vitro PK/PD model.
In data set [3] the test system is Staphylococcus aureus. Kind of data set: Bactericidal activity against vancomycin-intermediate Staphylococcus aureus Mu50 assessed as reduction of CFU using in vitro PK/PD model with human dosage regimen 120 mg every 12 hrs after 24 hrs. It counts as functional. An outline of the steps: (§1)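 Flow-through central chamber of BHI broth at 37°C, with pumped clearance set for a 5-h half-life (volume of distribution 290 ml). Exponential-phase inoculum was 10^6 CFU/ml, in duplicate, with growth controls. Samples taken 0–72 h were diluted in saline, plated on nutrient agar and incubated 37°C for 24 h; quantification limit 50 CFU/ml. Drug levels were checked by HPLC. Reduction is the log10 CFU/ml fall.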

The test system of data set [4] is Staphylococcus aureus. Briefly: Antibacterial activity against methicillin-resistant Staphylococcus aureus ATCC 43300 using in vitro PK/PD model with 120 mg/24 hr continuous infusion simulated regimen after 72 hrs. The following applies: ATCC 43300, 72 h. Format: functional.
Data set [5] deals with Staphylococcus aureus. Briefly: Area under population analysis profile for vancomycin-intermediate Staphylococcus aureus Mu50 using in vitro PK/PD model relative to growth control with 120 mg/24 hrs continuous infusion regimen after 72 hrs. It counts as functional.
Data set [6] deals with Enterococcus faecium. Kind of data set: Bactericidal activity against vancomycin-resistant Enterococcus faecium ATCC 700221 assessed as reduction of CFU using in vitro PK/PD model with 120 mg/24 hr continuous infusion simulated regimen after 48 hrs. Format: functional. An outline of the steps: as §1
A short description of data set [7]: Half life for simulated intermittent-dosage regimen at 600 mg every 12 hrs using in vitro PK/PD model.
The test system of data set [8] is Staphylococcus aureus. Kind of data set: Area under population analysis profile for methicillin-resistant Staphylococcus aureus using in vitro PK/PD model relative to growth control with 120 mg/24 hrs continuous infusion regimen after 72 hrs. Format: functional. A digest of the protocol:
(§2)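 Bacteria recovered after 72 h of a 2.0-μg/ml continuous infusion in a flow-through BHI model (duplicates). 50 μl of a 0.5 McFarland suspension or dilutions were spiral-plated on BHI agar with linezolid 0–5 μg/ml and incubated 35°C for 48 h; counting limit 20 CFU/ml. Area under the log10 CFU/ml vs concentration curve (trapezoidal) is compared with the 72-h growth control.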

For data set [9], the system named is Staphylococcus aureus. Kind of data set: Bactericidal activity against vancomycin-intermediate Staphylococcus aureus Mu50 assessed as reduction of CFU using in vitro PK/PD model with human dosage regimen 600 mg every 12 hrs after 24 hrs. Format: functional. A digest of the protocol:
(§3)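 Flow-through in vitro PK/PD model in BHI broth at 37°C, 5-h half-life (Vd 290 ml); exponential-phase inoculum 10^6 CFU/ml, duplicates with growth controls. […] Viable counts by saline dilution, plating on nutrient agar, 37°C 24 h; bactericidal = >3-log10 CFU/ml drop.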

Data set [10] relates to Enterococcus faecium. Kind of data set: Area under population analysis profile for vancomycin-resistant Enterococcus faecium ATCC 700221 using in vitro PK/PD model relative to growth control with 120 mg/24 hrs continuous infusion regimen after 72 hrs. It counts as functional. A digest of the protocol:
as §2

Data set [11] relates to Staphylococcus aureus. Briefly: Bactericidal activity against heteroresistant vancomycin-intermediate Staphylococcus aureus Mu3 assessed as reduction of CFU using in vitro PK/PD model with human dosage regimen 600 mg every 12 hrs after 24 hrs. Format: functional. A digest of the protocol:
as §1

The subject of data set [12] is Staphylococcus aureus. Kind of data set: Bactericidal activity against vancomycin-intermediate Staphylococcus aureus Mu50 assessed as reduction of CFU using in vitro PK/PD model with 120 mg/24 hr continuous infusion simulated regimen after 48 hrs. It counts as functional. A digest of the protocol: as §3
The subject of data set [13] is Enterococcus faecium. Kind of data set: Bactericidal activity against vancomycin-resistant Enterococcus faecium ATCC 700221 assessed as reduction of CFU using in vitro PK/PD model with human dosage regimen 600 mg every 12 hrs at 24 hrs. It counts as functional. A digest of the protocol: as §1
In data set [14] the test system is Staphylococcus aureus. Briefly: Bactericidal activity against methicillin-resistant Staphylococcus aureus ATCC 43300 assessed as reduction of CFU using in vitro PK/PD model with human dosage regimen 600 mg every 12 hrs after 24 hrs. Format: functional. A digest of the protocol:
as §1

In data set [15] the test system is Staphylococcus aureus. Briefly: Area under population analysis profile for heteroresistant vancomycin-intermediate Staphylococcus aureus Mu3 using in vitro PK/PD model relative to growth control with 120 mg/24 hrs continuous infusion regimen after 72 hrs. Format: functional. An outline of the steps:
as §2

Data set [16] concerns Staphylococcus aureus. Briefly: Antibacterial activity against heteroresistant vancomycin-intermediate Staphylococcus aureus Mu3 using in vitro PK/PD model with 120 mg/24 hr continuous infusion simulated regimen after 72 hrs. Format: functional. The following applies: Mu3, 72 h.

In brackets after ≈: the same amount, converted by molar mass.

Usually MIC stands for the least concentration at which growth counts as inhibited. One may read the half-life as the time needed for the level to fall by half in the phase considered.

`CC(=O)NC[C@H]1CN(c2ccc(N3CCOCC3)c(F)c2)C(=O)O1` [LINEZOLID]: the figures for the minimum inhibitory concentration (MIC) in the data set on Enterococcus faecium [1], with Staphylococcus aureus [4] and against Staphylococcus aureus [16] were 2 µg/mL (≈ 5.93 µM), at least 8 µg/mL and at least 8 µg/mL, respectively. The half-life at 12 h in data set [2] and in [7] was 5.32 h in each case. For the same molecule, the log10CFU/ml in the data set on Staphylococcus aureus [3] is above 3; in the data set on Enterococcus faecium [6], above 3; in the data set on Staphylococcus aureus [9], 3.3; with Staphylococcus aureus [11], 3.1; in the data set on Staphylococcus aureus [12] it was above 3; in the data set with Enterococcus faecium [13] it was 3.8. The log10CFU/ml in the data set on Staphylococcus aureus [14] was found to be 3.9. Further, the AUPAP in the data set on Staphylococcus aureus [5] was 90.2%; in the data set with Staphylococcus aureus [8], 178%; in the data set on Enterococcus faecium [10] it was 40%; with Staphylococcus aureus [15], 70.2%.

Values taken from ChEMBL document CHEMBL1147092, “Pharmacokinetic/pharmacodynamic factors influencing emergence of resistance to linezolid in an in vitro model” (Antimicrob Agents Chemother, 2007).
